# Data: paper PMC9463105 (Chemmedchem, 2022)
# Columns and labels:
# Cell viability assay = assay type: cell-based; settings: human, HFF cells; for viability at 7 days, 10 µM: Cell‐based assays [at 10 μM] Cell viability %, triplicate, mean
# HCMV ADCREGFP virus = test: HCMV replication assay; assay type: cell-based, Human cytomegalovirus (HCMV); settings: HFF cells, triplicate, mean
# HCMV pUL89‐C = biological target: T1, HCMV pUL89‐C (Human cytomegalovirus, UniProt P16732); test: In vitro pUL89‐C endonuclease assay; assay type: biochemical; settings: for IC50: IC50, dose response, duplicate; for inhibition at 10 µM: read-out: Nuclease inhibition % at 10 μM
# T1 sequence (P16732 418-674 limits assumed): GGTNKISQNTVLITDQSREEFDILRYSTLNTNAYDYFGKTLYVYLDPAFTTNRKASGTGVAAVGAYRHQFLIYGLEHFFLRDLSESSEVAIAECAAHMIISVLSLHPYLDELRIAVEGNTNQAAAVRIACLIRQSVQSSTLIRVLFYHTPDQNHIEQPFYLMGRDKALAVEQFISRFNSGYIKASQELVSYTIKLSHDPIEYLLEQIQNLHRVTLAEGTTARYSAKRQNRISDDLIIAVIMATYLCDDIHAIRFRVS
# pUL89‐C = biological target: T2, pUL89‐C (Human cytomegalovirus, UniProt P16732); test: pUL89‐C thermal shift assay; assay type: binding, Human cytomegalovirus (HCMV); settings: 20 μM compound, compared to DMSO control
# T2 sequence (P16732 418-674 limits assumed): T1 sequence (P16732 418-674 limits assumed)
# Method in brief: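 pUL89-C was expressed in E. coli and Ni-purified via a C-terminal His tag. Test compound (20 μM) was incubated with 4 μg of this protein in 5 mM MnCl2, 30 mM Tris pH 8, 50 mM NaCl for 25 min at room temperature, with 1% DMSO final. Sypro Orange was the dye. ΔTm is the mean derivative Tm vs DMSO vehicle, triplicates, with at least two independent determinations.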
SMILES,inhibition at 10 µM (HCMV pUL89‐C) [%],CC50 at 7 days (Cell viability assay) [µM],Cell‐based assays [at 10 μM] Inhibition % (HCMV ADCREGFP virus),IC50 (HCMV pUL89‐C) [µM],"viability at 7 days, 10 µM (Cell viability assay) [%]",ΔTm (thermal shift) (pUL89‐C)
"Nc1nc(O)c2ncn(COC(CO)CO)c2n1 [Compound 1, ganciclovir, reference compound]",,> 50,,,,
COCCNC(=O)c1nc(Cl)c2cccnc2c1O [Compound 15f],51 ± 14,,insignificant,5.7 ± 0.39,96 ± 2.1,
Cc1ccc(CNC(=O)c2nc(Cl)c3cccnc3c2O)cc1 [Compound 15d],66 ± 13,> 50,,,96 ± 1.5,> 0
O=C(NCc1ccc(F)cc1)c1nc(Cl)c2cccnc2c1O [Compound 15a],49 ± 4.7,60 ± 2.4,,4.3 ± 1.2,97 ± 2.3,> 0
O=C(NCc1ccc(Cl)c(Cl)c1)c1nc(Cl)c2cccnc2c1O [Compound 15b],33 ± 5.3,> 50,,13 ± 3.8,95 ± 1,
O=C(NCc1ccc(F)c(Cl)c1)c1nc(Cl)c2cccnc2c1O [Compound 15c],15 ± 2,,,,100 ± 5.7,
COC(=O)c1nc(Cl)c2cccnc2c1O [Compound 13],16 ± 2.5,,,,96 ± 1,
O=C(O)c1nc(-c2ccc(C(F)(F)F)cc2)c2cccnc2c1O [Compound 14],19 ± 0.1,,,,97 ± 0.9,
Cc1ccc(CNC(=O)c2nc(-c3ccccc3)c3cccnc3c2O)cc1 [Compound 16a],71 ± 2.4,> 100,,,99 ± 2.6,> 0

# Second part, led by results:
inhibition at 10 µM (HCMV pUL89‐C) [%],SMILES,CC50 at 7 days (Cell viability assay) [µM],Cell‐based assays [at 10 μM] Inhibition % (HCMV ADCREGFP virus),IC50 (HCMV pUL89‐C) [µM],"viability at 7 days, 10 µM (Cell viability assay) [%]",ΔTm (thermal shift) (pUL89‐C)
17 ± 8.7,O=C(NCc1ccc(F)cc1)c1nc(-c2ccccc2F)c2cccnc2c1O [Compound 16d],,,,≤ 70,
8.2 ± 1.9,O=C(NCc1ccc(F)cc1)c1nc(-c2cccc(Cl)c2)c2cccnc2c1O [Compound 16e],,,,≤ 70,
52 ± 3.6,COc1cccc(-c2nc(C(=O)NCc3ccc(C)cc3)c(O)c3ncccc23)c1 [Compound 16b],> 60,,24 ± 5.4,76 ± 1.7,
